Measured values reported in the M2OR odorant receptor database.
Positions count from the first letter of the chain named.

Columns and labels:
Settings in all cases: stereoisomer not certain
OR5P3 (Homo sapiens) = target: T1, OR5P3 (Homo sapiens) (UniProt Q8WZ94)
T1 sequence (whole entry): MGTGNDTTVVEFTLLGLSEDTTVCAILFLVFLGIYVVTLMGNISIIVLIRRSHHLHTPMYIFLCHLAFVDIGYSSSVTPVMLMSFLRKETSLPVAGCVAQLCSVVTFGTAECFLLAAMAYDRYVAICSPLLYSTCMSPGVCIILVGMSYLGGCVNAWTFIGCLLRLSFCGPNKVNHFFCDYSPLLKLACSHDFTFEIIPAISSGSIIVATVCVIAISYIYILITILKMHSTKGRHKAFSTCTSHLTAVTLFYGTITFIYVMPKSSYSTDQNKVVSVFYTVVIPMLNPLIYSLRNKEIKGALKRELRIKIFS
Outline: (§1)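 Each receptor–molecule pair is labelled responsive or non-responsive (inactive) according to whether the original authors judged the measured signal statistically different from baseline. The data were taken from the main text and supplementary material of published papers and checked for typos and inconsistencies. Assay methods differed by source, with transient luciferase assays in mammalian cell lines being common.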

OR5M8 (Homo sapiens) = target: T2, OR5M8 (Homo sapiens) (UniProt Q8NGP6)
T2 sequence (whole entry): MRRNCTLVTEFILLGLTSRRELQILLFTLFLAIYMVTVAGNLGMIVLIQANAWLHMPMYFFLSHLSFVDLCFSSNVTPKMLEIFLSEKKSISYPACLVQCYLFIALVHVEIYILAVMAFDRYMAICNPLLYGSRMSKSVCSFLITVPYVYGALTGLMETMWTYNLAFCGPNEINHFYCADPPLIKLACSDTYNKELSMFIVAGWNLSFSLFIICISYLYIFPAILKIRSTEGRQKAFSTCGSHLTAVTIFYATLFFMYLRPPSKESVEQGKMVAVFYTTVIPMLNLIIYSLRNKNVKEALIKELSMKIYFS
Outline: as §1

OR5M9 (Homo sapiens) = target: T3, OR5M9 (Homo sapiens) (UniProt Q8NGP3)
T3 sequence (whole entry): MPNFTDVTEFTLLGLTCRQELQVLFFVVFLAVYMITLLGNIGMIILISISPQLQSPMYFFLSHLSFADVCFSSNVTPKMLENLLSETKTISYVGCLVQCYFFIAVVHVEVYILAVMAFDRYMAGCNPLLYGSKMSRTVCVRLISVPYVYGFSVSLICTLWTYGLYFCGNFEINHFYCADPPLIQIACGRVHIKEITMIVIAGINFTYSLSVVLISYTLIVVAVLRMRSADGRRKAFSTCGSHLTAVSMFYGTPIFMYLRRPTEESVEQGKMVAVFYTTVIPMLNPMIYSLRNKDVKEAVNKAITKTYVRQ
Outline: as §1

OR5MA L2F C311H = system: T4, OR5MA L2F C311H
T4 sequence (whole entry): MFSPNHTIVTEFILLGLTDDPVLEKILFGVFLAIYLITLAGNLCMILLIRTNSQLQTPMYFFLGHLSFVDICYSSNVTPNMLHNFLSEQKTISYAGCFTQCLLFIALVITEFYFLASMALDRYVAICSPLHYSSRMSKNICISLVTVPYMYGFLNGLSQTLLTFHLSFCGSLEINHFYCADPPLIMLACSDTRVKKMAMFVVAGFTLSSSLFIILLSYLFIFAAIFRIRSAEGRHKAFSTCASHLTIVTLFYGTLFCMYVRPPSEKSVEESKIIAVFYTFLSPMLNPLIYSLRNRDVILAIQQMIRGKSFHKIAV
Outline: as §1

OR5MA L2F Q54H C311H = system: T5, OR5MA L2F Q54H C311H
T5 sequence (whole entry): T4 sequence (whole entry) with Q54H
Outline: as §1

OR5P2 (Homo sapiens) = target: T6, OR5P2 (Homo sapiens) (UniProt Q8WZ92)
T6 sequence (whole entry): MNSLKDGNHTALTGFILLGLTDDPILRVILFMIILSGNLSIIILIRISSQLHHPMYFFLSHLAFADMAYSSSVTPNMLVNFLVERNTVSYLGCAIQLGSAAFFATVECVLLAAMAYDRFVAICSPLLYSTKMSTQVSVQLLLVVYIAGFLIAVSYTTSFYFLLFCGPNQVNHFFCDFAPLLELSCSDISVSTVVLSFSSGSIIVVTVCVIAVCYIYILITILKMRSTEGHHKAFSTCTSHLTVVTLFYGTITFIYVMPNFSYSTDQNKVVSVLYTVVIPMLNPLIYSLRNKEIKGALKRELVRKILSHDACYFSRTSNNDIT
Outline: as §1

OR5P3 L301R = system: T7, OR5P3 L301R
T7 sequence (whole entry): T1 sequence (whole entry) with L301R
Outline: as §1

OR5R1 C122R S128G F184L = system: T8, OR5R1 C122R S128G F184L
T8 sequence (whole entry): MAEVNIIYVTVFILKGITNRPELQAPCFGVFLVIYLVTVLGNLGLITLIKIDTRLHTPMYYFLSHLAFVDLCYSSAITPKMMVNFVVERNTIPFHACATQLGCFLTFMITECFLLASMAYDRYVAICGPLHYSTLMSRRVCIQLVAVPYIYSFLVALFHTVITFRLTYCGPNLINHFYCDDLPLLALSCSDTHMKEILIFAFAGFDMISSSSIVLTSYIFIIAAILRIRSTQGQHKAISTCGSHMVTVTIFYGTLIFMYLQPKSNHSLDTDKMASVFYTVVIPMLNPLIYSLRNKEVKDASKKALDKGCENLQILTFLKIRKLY
Outline: as §1

OR5T1 (Homo sapiens) = target: T9, OR5T1 (Homo sapiens) (UniProt Q8NG75)
T9 sequence (whole entry): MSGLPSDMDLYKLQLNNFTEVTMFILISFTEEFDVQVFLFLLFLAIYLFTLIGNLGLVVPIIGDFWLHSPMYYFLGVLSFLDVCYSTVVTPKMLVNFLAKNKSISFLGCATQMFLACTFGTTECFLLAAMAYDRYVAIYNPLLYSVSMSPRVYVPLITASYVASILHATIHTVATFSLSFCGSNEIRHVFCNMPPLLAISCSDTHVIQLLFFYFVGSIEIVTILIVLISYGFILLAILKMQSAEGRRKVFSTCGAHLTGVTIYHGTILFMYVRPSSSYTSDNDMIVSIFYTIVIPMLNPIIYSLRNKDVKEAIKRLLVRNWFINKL
Outline: as §1

OR5T2 (Homo sapiens) = target: T10, OR5T2 (Homo sapiens) (UniProt Q8NGG2)
T10 sequence (whole entry): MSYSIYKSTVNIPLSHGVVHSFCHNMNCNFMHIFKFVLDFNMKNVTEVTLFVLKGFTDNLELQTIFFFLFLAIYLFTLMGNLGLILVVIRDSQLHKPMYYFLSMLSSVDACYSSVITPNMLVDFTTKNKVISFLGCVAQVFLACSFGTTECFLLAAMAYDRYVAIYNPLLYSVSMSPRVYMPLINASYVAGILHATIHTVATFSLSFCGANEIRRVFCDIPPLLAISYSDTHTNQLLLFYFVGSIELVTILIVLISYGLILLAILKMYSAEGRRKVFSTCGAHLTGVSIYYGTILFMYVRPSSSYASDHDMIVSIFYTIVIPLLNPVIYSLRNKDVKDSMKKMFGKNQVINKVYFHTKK
Outline: as §1

OR5T2 S4G = system: T11, OR5T2 S4G
T11 sequence (whole entry): T10 sequence (whole entry) with S4G
Outline: as §1

OR5T3 (Homo sapiens) = target: T12, OR5T3 (Homo sapiens) (UniProt Q8NGG3)
T12 sequence (whole entry): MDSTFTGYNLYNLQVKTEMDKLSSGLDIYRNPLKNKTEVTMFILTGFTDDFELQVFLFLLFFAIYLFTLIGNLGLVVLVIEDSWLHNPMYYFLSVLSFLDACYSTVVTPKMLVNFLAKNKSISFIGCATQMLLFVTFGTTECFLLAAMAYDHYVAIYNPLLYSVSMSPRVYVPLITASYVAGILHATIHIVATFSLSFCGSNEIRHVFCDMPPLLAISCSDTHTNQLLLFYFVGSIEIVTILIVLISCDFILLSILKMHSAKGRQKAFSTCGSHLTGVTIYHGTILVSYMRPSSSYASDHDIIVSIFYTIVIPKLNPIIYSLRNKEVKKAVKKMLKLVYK
Outline: as §1

OR5V1 (Homo sapiens) = target: T13, OR5V1 (Homo sapiens) (UniProt Q9UGF6)
T13 sequence (whole entry): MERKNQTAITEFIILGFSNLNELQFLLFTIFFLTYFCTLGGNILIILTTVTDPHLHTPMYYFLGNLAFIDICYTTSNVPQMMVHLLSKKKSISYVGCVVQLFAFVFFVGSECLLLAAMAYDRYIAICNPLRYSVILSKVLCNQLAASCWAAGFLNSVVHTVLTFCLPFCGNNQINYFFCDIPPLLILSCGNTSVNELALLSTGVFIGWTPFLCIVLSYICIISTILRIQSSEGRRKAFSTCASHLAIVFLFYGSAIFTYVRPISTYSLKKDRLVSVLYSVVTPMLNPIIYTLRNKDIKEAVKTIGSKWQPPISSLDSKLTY
Outline: as §1

OR5W2 (Homo sapiens) = target: T14, OR5W2 (Homo sapiens) (UniProt Q8NH69)
T14 sequence (whole entry): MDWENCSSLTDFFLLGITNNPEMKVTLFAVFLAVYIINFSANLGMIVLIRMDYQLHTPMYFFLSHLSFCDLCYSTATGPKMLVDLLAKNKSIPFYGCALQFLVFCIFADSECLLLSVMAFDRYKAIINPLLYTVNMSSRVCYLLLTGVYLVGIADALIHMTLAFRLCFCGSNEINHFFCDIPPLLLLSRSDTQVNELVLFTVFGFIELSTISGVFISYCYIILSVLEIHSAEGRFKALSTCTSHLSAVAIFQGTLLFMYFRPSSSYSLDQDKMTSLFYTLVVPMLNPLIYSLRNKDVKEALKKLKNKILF
Outline: as §1

OR5W2 R189C = system: T15, OR5W2 R189C
T15 sequence (whole entry): T14 sequence (whole entry) with R189C
Outline: as §1

OR6A2 (Homo sapiens) = target: T16, OR6A2 (Homo sapiens) (UniProt O95222)
T16 sequence (whole entry): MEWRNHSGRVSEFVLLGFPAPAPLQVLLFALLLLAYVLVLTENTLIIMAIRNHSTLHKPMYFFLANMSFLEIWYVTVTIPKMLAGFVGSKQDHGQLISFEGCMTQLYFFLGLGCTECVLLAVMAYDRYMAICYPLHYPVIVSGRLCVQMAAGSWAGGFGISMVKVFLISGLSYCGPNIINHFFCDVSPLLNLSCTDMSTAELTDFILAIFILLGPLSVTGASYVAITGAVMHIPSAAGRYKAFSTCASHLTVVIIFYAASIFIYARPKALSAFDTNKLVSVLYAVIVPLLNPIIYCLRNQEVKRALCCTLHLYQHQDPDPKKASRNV
Outline: as §1

OR6A2 I50V = system: T17, OR6A2 I50V
T17 sequence (whole entry): T16 sequence (whole entry) with I50V
Outline: as §1

OR6B1 (Homo sapiens) = target: T18, OR6B1 (Homo sapiens) (UniProt O95007)
T18 sequence (whole entry): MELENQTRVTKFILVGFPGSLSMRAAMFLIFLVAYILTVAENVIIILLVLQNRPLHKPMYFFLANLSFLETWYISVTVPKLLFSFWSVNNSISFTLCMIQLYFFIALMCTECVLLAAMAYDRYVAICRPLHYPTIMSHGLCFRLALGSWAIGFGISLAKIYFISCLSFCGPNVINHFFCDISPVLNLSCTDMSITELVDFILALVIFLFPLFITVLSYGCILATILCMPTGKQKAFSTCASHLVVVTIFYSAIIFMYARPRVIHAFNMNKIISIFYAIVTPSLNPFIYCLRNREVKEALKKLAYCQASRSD
Outline: as §1

OR6B2 (Homo sapiens) = target: T19, OR6B2 (Homo sapiens) (UniProt Q6IFH4)
T19 sequence (whole entry): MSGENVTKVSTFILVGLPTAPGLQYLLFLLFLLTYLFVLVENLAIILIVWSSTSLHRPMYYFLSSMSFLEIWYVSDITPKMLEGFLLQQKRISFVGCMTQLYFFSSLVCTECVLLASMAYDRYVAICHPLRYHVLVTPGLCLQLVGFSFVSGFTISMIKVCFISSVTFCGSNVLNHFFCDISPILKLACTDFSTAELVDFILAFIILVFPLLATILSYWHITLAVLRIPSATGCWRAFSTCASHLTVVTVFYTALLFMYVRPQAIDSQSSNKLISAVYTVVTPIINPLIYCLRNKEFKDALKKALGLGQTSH
Outline: as §1

OR6B2 R122C C179R = system: T20, OR6B2 R122C C179R
T20 sequence (whole entry): T19 sequence (whole entry) with R122C, C179R
Outline: as §1

Measured: odorant receptor agonist call;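 note: active if original authors judged signal statistically different from baseline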

CCCCC(=O)O
inactive: OR5P3 (Homo sapiens)

CCC(=O)O
inactive: OR5P3 (Homo sapiens)

CC(=O)OCc1ccccc1
inactive: OR5P3 (Homo sapiens)

CCC(=O)C(=O)CC
inactive: OR5P3 (Homo sapiens)

Cc1cnc(C)c(C)n1
inactive: all assays above

CCCCCCCCS
inactive: OR5P3 (Homo sapiens)

CCCC(=O)C(C)=O
inactive: OR5P3 (Homo sapiens)

CC1CCCCCCCCCCCCC(=O)C1 (stereo not drawn)
not listed: OR5MA L2F C311H | OR5MA L2F Q54H C311H | OR5P3 L301R | OR5R1 C122R S128G F184L | OR5T2 S4G | OR5W2 R189C | OR6A2 I50V | OR6B2 R122C C179R
inactive: all other assays above

CCCCCCC=CCCC=O
inactive: all assays above
